21 compounds from ChEMBL document CHEMBL4396964, “Synthesis, biological activities, and docking studies of d-pantolactone derivatives as novel FAS inhibitors” (Bioorg Med Chem, 2019) can be followed below.

SMILES strings stand for the structures. Calls of active or inactive are those of the source. No cut-off for these calls is given here.

In one test the target is Fatty acid synthase (Mus musculus, UniProt P19096). As to the kind of experiment: Inhibition of mouse FAS preincubated for 30 mins in presence of acetyl coenzyme A and NADPH followed by malonyl coenzyme A addition and measured after 3 mins by spectrophotometric analysis. The procedure, abridged:
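Crude mouse-liver FAS (196.2 U/mg) preincubated with compound, NADPH and acetyl-CoA in K2HPO4 buffer pH 7.0 at 37 °C for 30 min. Malonyl-CoA then added, and NADPH oxidation followed at 340 nm for 3 min at 37 °C. Inhibition computed against a compound-free control. IC50 from at least five concentrations, each in triplicate; mean ± SE of three experiments.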

The test system of the next test is HepG2. As to conditions: Homo sapiens, at 10 µM.
The target in test [1] is Fatty acid synthase (Mus musculus) (UniProt P19096). As to the kind of experiment: Inhibition of mouse FAS at 80 uM preincubated for 30 mins in presence of acetyl coenzyme A and NADPH followed by malonyl coenzyme A addition and measured after 3 mins by spectrophotometric analysis.
Fatty acid synthase (Mus musculus), sequence (P19096 whole entry): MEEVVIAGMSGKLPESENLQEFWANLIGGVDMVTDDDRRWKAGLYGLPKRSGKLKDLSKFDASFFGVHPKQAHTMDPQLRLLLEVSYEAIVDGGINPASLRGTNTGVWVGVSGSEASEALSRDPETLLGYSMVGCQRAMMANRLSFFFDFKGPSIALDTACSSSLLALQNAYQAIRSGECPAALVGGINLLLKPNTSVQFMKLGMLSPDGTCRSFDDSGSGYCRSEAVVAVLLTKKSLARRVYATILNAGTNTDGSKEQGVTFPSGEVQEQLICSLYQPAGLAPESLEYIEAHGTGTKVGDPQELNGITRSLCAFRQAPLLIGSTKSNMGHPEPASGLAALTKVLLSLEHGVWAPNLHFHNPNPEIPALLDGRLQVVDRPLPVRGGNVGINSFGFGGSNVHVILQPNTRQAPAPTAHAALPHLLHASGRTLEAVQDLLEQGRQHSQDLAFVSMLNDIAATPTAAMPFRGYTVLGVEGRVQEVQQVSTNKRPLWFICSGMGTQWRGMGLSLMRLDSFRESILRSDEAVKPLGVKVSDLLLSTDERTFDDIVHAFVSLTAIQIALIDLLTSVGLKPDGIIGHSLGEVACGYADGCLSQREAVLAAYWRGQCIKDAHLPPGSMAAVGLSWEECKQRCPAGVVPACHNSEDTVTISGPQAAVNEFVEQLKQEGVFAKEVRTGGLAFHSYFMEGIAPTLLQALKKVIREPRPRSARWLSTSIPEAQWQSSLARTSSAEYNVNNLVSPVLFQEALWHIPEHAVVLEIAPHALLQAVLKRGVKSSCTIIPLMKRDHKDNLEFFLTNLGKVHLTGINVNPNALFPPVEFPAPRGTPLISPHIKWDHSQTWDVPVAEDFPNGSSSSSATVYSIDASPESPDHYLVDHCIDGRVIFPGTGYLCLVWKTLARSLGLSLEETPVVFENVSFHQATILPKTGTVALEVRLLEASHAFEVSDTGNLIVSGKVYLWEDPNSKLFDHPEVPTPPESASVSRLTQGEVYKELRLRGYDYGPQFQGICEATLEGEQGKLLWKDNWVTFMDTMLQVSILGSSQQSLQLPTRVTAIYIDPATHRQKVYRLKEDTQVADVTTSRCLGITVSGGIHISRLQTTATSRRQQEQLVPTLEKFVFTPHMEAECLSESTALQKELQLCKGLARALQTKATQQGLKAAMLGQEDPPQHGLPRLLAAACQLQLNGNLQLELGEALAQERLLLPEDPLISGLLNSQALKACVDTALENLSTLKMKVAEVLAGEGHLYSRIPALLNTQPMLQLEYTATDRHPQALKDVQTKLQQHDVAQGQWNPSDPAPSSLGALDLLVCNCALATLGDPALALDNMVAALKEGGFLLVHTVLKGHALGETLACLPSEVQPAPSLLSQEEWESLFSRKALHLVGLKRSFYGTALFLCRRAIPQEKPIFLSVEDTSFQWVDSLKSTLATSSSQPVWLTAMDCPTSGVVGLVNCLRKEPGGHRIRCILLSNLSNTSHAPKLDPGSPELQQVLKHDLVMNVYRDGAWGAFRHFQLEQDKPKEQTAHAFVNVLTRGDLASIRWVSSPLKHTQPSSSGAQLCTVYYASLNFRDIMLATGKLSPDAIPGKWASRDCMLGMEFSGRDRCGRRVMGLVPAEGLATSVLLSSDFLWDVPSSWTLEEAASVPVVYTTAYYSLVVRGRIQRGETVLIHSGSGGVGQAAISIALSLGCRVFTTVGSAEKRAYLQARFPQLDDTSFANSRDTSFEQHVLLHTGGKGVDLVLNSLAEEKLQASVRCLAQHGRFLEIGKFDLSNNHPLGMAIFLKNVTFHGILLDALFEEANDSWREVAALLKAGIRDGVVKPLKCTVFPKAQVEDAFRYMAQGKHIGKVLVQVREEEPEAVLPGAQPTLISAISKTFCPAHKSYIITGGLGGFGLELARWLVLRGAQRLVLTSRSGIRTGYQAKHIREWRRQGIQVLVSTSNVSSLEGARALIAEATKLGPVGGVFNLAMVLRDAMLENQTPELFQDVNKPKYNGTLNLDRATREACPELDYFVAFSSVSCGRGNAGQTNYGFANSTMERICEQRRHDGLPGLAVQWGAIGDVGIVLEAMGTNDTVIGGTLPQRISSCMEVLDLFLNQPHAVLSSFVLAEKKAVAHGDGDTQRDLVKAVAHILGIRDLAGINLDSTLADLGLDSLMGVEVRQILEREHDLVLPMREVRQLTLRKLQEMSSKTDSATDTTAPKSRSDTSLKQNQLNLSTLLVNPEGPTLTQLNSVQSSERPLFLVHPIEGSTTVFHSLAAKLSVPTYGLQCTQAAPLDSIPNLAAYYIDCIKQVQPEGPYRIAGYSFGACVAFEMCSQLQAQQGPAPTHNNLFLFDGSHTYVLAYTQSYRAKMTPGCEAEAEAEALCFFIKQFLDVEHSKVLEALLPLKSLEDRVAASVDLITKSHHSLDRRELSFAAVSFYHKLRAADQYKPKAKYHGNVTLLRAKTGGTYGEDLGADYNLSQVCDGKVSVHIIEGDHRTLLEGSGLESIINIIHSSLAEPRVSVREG

Fatty acid synthase, sequence (P19096 whole entry): as above

Regarding `C=C1C(=O)OC(CCCCCCCC)C1C(=O)O` (configuration not stated), the half-inhibitory concentration (IC50) at Fatty acid synthase was found to be 13.9 µM. In addition, the inhibition result with HepG2 was “Active”. In the case of `Cc1ccc(C(=O)O[C@H]2C(=O)OCC2(C)C)cc1`, at Fatty acid synthase, the 50% inhibitory concentration (IC50) came to 17.2 µM. Also, the inhibition result with HepG2 is “inactive”. `CC1(C)COC(=O)[C@@H]1O`: in test [1], the inhibition entry is “inactive”. Turning to `CCCCCCCCCCCCCCCCCC(=O)O[C@H]1C(=O)OCC1(C)C`, in test [1], the inhibition entry was “inactive”. With `CC1(C)COC(=O)[C@@H]1OC(=O)c1ccc(Br)cc1`, the inhibition result in test [1] was “inactive”. `CC(=O)O[C@H]1C(=O)OCC1(C)C`: the IC50 on Fatty acid synthase worked out at 33.2 µM. Take `COc1ccc(C(=O)O[C@H]2C(=O)OCC2(C)C)cc1`: at Fatty acid synthase, the IC50 was found to be 13.7 µM. In addition, the inhibition entry in the test with HepG2 was “Active”. In the case of `CCCC(=O)O[C@H]1C(=O)OCC1(C)C`, at Fatty acid synthase, the IC50 worked out at 28.2 µM. For `CC(C)Cc1ccc(C(C)C(=O)O[C@H]2C(=O)OCC2(C)C)cc1` (some centres not stated), the IC50 on Fatty acid synthase worked out at 28.2 µM. Consider `CC1(C)COC(=O)[C@@H]1OC(=O)c1ccc(Cl)cc1`, for which, on Fatty acid synthase, the IC50 came out at 19.2 µM. In addition, the inhibition result in the test on HepG2 was “Active”. As to `CC1(C)COC(=O)[C@@H]1OC(=O)c1ccccc1`, the IC50 on Fatty acid synthase worked out at 23 µM. Moreover, the inhibition result in the test with HepG2 is “inactive”. For `CCCCCC(=O)O[C@H]1C(=O)OCC1(C)C`, on Fatty acid synthase, the IC50 was 23.3 µM. Besides, the inhibition entry in the test with HepG2 was “Active”. Taken in the same sequence, the figures for `CCCCCCCC(=O)O[C@H]1C(=O)OCC1(C)C` were 20.8 µM and “Active”. Regarding `CCOc1ccc(C(=O)O[C@H]2C(=O)OCC2(C)C)cc1`, the inhibition entry in test [1] is “inactive”.

With `CCCCc1ccc(C(=O)O[C@H]2C(=O)OCC2(C)C)cc1`, the IC50 on Fatty acid synthase was determined as 27.7 µM. With `CCCCCCCCCCCCCCCC(=O)O[C@H]1C(=O)OCC1(C)C`, the IC50 on Fatty acid synthase was determined as 19.6 µM. In addition, the inhibition result in the test on HepG2 is “Active”. On to `CC1(C)COC(=O)[C@@H]1OC(=O)c1ccc(F)cc1`, for which the inhibition result in test [1] was “inactive”.

In the case of `CC(=O)Oc1cc(C(=O)O[C@H]2C(=O)OCC2(C)C)cc(OC(C)=O)c1OC(C)=O`, the IC50 at Fatty acid synthase was determined as 13.9 µM. Also, the inhibition entry in the test with HepG2 is “Active”.

Consider `CC1(C)COC(=O)[C@@H]1OC(=O)c1ccc(C#N)cc1`, for which the IC50 on Fatty acid synthase came to 21.5 µM. Also, the inhibition result with HepG2 was “Active”.

As to `CC1(C)COC(=O)[C@@H]1OC(=O)c1ccc(I)cc1`, the inhibition entry in test [1] is “inactive”. Take `CCCCCCCCCCCC(=O)O[C@H]1C(=O)OCC1(C)C`: the IC50 at Fatty acid synthase came out at 15.2 µM. The inhibition entry with HepG2 was “Active”.

As usually defined, the IC50 is the concentration at which inhibition is half-maximal.
